Broadly, the IC50 is the point on the concentration scale where inhibition reaches its midpoint.

One experiment has as its system HCT-116. The experiment is described as follows: Cytotoxicity against human HCT116 cells after 72 hrs by MTS assay. To be noted: HCT-116, 72 h. In kind it is functional, cell-based. In outline:
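HCT-116 colon tumor cells plated and incubated overnight at 37 °C, then given serially diluted samples in DMSO for a further 72 h. Etoposide as positive control and DMSO as negative control. MTS/PMS added for 3 h, absorbance read at 490 nm, IC50 derived from serial dilution data.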
In general terms: Formazan colour is commonly taken as a measure of viable cells.

The next experiment relates to Salmonidae. Put plainly: Displacement of ethidium bromide form salmon testes sperm DNA by fluorescence plate reader. The procedure, abridged: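 Salmon testes sperm DNA (25 μg mL⁻¹) with ethidium bromide (0.5 μg mL⁻¹) in TE, compound final concentrations 100 to 0.01 μM in tenfold steps. n = 4 per dose, n = 8 for controls. Fluorescence measured, background EtBr subtracted and divided by the DNA+EtBr control. KS is the concentration giving 50% fluorescence decrease.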

Experiment [1] concerns the target T1, DNA topoisomerase 1 (Homo sapiens) (UniProt P11387).
T1 sequence (whole entry): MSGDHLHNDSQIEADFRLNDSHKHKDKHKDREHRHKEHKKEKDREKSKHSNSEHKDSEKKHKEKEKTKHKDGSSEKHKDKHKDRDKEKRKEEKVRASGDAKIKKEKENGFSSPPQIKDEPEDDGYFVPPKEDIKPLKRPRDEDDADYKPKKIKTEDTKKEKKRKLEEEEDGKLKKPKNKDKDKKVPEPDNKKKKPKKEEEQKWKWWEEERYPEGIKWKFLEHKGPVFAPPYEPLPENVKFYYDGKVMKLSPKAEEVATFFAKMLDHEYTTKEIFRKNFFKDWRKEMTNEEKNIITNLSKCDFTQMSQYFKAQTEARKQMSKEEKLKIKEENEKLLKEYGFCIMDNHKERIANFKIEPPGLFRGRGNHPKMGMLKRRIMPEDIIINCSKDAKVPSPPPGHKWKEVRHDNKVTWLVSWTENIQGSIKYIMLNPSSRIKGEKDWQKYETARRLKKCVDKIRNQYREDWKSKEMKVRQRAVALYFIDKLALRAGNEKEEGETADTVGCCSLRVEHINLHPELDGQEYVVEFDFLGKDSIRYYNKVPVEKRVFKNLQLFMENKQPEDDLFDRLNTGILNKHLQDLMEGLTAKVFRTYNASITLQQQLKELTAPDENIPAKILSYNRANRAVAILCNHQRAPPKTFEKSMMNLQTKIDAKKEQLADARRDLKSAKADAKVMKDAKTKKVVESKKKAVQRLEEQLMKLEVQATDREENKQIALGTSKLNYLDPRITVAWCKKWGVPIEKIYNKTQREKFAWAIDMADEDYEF
Put plainly: Inhibition of topoisomerase 1-mediated relaxation of supercoiled DNA assessed as DNA cleavage at 500 uM relative to control. Also on record: scale not given: the % may be the effect or the level left. In outline: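 Radiolabeled supercoiled rf M13 mp19 DNA with purified topoisomerase I (80-120 ng) in Tris-HCl 50 mM pH 7.5, KCl 85 mM, MgCl2 10 mM, EDTA 0.5 mM, BSA 30 μg/mL, DTT 2 mM. Compound in DMSO, 30 °C for 30 min, then proteinase K/SDS at 37 °C for 60 min. 0.8% agarose gel, bands excised and scintillation counted. % cleaved from nicked plus linear bands over total, minus endogenous cleavage. 9-aminocamptothecin as reference.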

Experiment [2] deals with T1, DNA topoisomerase 1 (Homo sapiens). The experiment is described as follows: Inhibition of topoisomerase 1-mediated relaxation of supercoiled DNA assessed as DNA cleavage at 9 uM relative to control. Also on record: scale not given: the % may be the effect or the level left. In outline: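 Radiolabelled supercoiled rf M13 mp19 DNA (500 ng) and purified topoisomerase I (80-120 ng) in Tris-HCl 50 mM pH 7.5, KCl 85 mM, MgCl2 10 mM, EDTA 0.5 mM, BSA 30 µg/mL, DTT 2 mM. Compound added in DMSO; 30 °C, 30 min. Proteinase K/SDS stop (37 °C, 60 min). Bands resolved on 0.8% agarose, excised and scintillation-counted. Nicked+linear counts taken as % of total, minus endogenous cleavage.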

SMILES strings stand for the structures.

For the compound `C[N+]1=C2C=C(N)C(=O)c3[nH]cc(c32)CC1` [MAKALUVAMINE C], in the experiment with HCT-116, the IC50 was 1090 nM.
On the same count and under the same terms, the result for `O=C1C2=C3C4=[N+](CCc5c(Br)[nH]c1c54)C1C(O)C(Br)=CC3(CCN2)C1O` (stereo not given) reads 12500 nM.
Regarding `O=C1c2[nH]cc3c2C(=[N+](O)CC3)c2c(-c3ccc(O)cc3)c[nH]c21`, the IC50 with HCT-116 turned out to be 128000 nM. Also, the Ks in the experiment with Salmonidae turned out to be 20 µM. For the same compound, the Activity in experiment [1] stood at 45%.
For `O=C1C2=C3C4=[N+](CCc5c[nH]c1c54)C1CC3(C=C(Br)C1O)CCN2` (stereo not given) [DISCORHABDIN V], in the experiment with HCT-116, the IC50 was determined as 1270 nM.
Same read-out and setting: the result for `O=C1C[C@H]2S[C@H]3C[C@]2(C=C1Br)C1=C(N3)C(=O)c2[nH]cc3c2C1=NCC3` [DISCORHABDINE A] reads 7 nM.
In turn, `Cn1cc2c3c1C(=O)c1[nH]cc(-c4ccc(O)cc4)c1C3=[N+]([O-])CC2` came in with an IC50 in the experiment on HCT-116 of 16500 nM. In addition, the Ks with Salmonidae turned out to be 30 µM. Also, in experiment [1], the Activity was 26%.
In the experiment on HCT-116, `O=C1C2=C(C3=NCCc4c[nH]c1c43)C1(C=C(Br)C(O)C(Br)=C1)CCN2` (stereo not given) [DIHYDRODISCORHABDIN C] gave an IC50 of 323 nM.
Take `O=C1c2[nH]cc3c2C(=NCC3)c2c(-c3c[nH]c4ccccc34)c[nH]c21`: the Ks in the experiment on Salmonidae is 20 µM.
`COC1[C@H]2C(=O)C=C3S[C@H]4C[C@]31C1=C(N4)C(=O)c3[nH]cc4c3C1=[N+]2CC4` (stereo not given in full) returned an IC50 with HCT-116 of 232 nM.
The same measure, in the same setting: the result for `O=C1C2=C(C3=NCCc4c(Br)[nH]c1c43)C1(C=C(Br)C(O)C(Br)=C1)CCN2` (stereo not given) reads 645 nM; that for `O=C(O)CNC1C2C(=O)C=C3SC4CC31C1=C(N4)C(=O)c3[nH]cc4c3C1=[N+]2CC4` (stereo not given) [DISCORHABDIN N], 2250 nM.
Same read-out and setting: the result for `O=C1C2=C(C3=NCCc4c(Br)[nH]c1c43)C1(C=CN2)C=C(Br)C(O)C(Br)=C1` (stereo not given) reads 222 nM; that for `CN1CCc2c[nH]c3c2C1=CC(=O)C3=O` [DAMIRONE B], 3100 nM.
The compound `O=C1c2[nH]cc3c2C(=NCC3)c2c(-c3ccc(O)cc3)c[nH]c21` [TSITSIKAMMAMINE A] yielded an IC50 in the experiment on HCT-116 of 1410 nM. The Ks in the experiment on Salmonidae amounted to 15 µM. Further, the Activity in experiment [1] turned out to be 59%.
In turn, `O=C1C2=C3C4=[N+](CCc5c[nH]c1c54)[C@H]1C[C@@]34C[C@@H](N2)SC4=CC1=O` [DISCORHABDIN D] had an IC50 in the experiment on HCT-116 of 595 nM.
The same measure, in the same setting: the result for `CN1CCc2c[nH]c(C(=O)O)c2C1=O` [MAKALUVIC ACID A] reads 28400 nM; that for `NC1[C@H]2C(=O)C=C3S[C@H]4C[C@]31C1=C(N4)C(=O)c3[nH]cc4c3C1=[N+]2CC4` (stereo not given in full), 119 nM.
Regarding `O=C1C2=C(C3=NCCc4c[nH]c1c43)C1(C=CN2)C=C(Br)C(O)C(Br)=C1` (stereo not given), in the experiment with HCT-116, the IC50 came out at 197 nM.
In the case of `Cn1cc2c3c1C(=O)c1[nH]cc(-c4ccc(O)cc4)c1C3=NCC2` [TSITSIKAMMAMINE B], the IC50 with HCT-116 was 2380 nM. This compound yielded a Ks in the experiment with Salmonidae of 45 µM. Also, the Activity in experiment [1] came to 27%.
The compound `O=C1C(Br)=CC2(C=C1Br)CCNC1=C2C2=NCCc3c(Br)[nH]c(c32)C1=O` gave an IC50 with HCT-116 of 77 nM.
Same read-out and setting: the result for `O=C1C=CC23CC(NC4=C2C2=NCCc5c[nH]c(c52)C4=O)SC3=C1` (stereo not given) [DISCORHABDIN G] reads 327 nM.
Turning to `CC[C@@]1(O)C(=O)OCc2c1cc1n(c2=O)Cc2cc3c(N)cccc3nc2-1`, the Activity in experiment [2] worked out at 87%.

Values taken from ChEMBL document CHEMBL1148193, “Cytotoxic pyrroloiminoquinones from four new species of South African latrunculid sponges” (J Nat Prod, 2004).
